What was measured:
[1] = molecular target: T1, ATP-dependent translocase ABCB1 (Homo sapiens, UniProt P08183); assay: Inhibition of human MDR1 expressed in mouse L5178Y cells assessed as […] by measuring fluorescence activity ratio at 10 uM preincubated for 10 mins measured after 40 mins relative to control; assay type: cell-based
Outline: (§1)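 Transfected P-gp L5178Y subline and parental cells, 1 x 10^6/mL in serum-free McCoy's 5A, were preincubated 10 min at rt with inhibitor (DMSO stock 1.0 mg/mL). Rhodamine 123 followed (5 µL of 0.5 mM), 40 min at 37 °C, then two PBS washes. Flow cytometry on 1 x 10^4 cells. FAR = MDR/parental uptake, each normalised to its own untreated control.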

[2] = molecular target: T1, ATP-dependent translocase ABCB1; assay: Inhibition of human MDR1 expressed in mouse L5178Y cells assessed as […] by measuring fluorescence activity ratio at 1 uM preincubated for 10 mins measured after 40 mins relative to control; assay type: cell-based; outline: as §1
[3] = Cytotoxicity against mouse L5178Y cells expressing p-gp assessed as cell viability at 2.5 uM after 24 hrs by MTT assay; assay type: ADME, cell-based; details: read-out: Activity
Outline: (§2)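 Parental L5178Y mouse T-lymphoma cells and the human mdr1-transfected P-gp subline were kept in McCoy's 5A with 10% FCS, 2 mM L-glutamine and gentamicin, 37 °C, 5% CO2; the subline also got colchicine 60 ng/mL. Dihydropyridines were added at 1 to 80 µM final, 24 h at 37 °C. MTT was read at 560 nm after SDS/acetic acid/DMSO lysis. Triplicate runs.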

[4] = molecular target: T1, ATP-dependent translocase ABCB1; assay: Inhibition of human MDR1 expressed mouse L5178Y cells assessed as reduction of liposomal daunorubicin IC50 for cytotoxicity at 10 uM after 24 hrs by MTT assay; assay type: cell-based
[5] = molecular target: T1, ATP-dependent translocase ABCB1; assay: Inhibition of human MDR1 expressed mouse L5178Y cells assessed as reduction of liposomal daunorubicin IC50 for cytotoxicity at 2.5 uM after 24 hrs by MTT assay; assay type: cell-based
Outline: (§3)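 Liposomal daunorubicin (DaunoXome) was tested in the P-gp overexpressing L5178Y subline after preincubation with inhibitor at 2.5 µM or higher levels, 24 h at 37 °C, 5% CO2. Readout was MTT, lysis, then A560. IC50 came from mean percent growth inhibition of triplicate runs.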

[6] = Cytotoxicity against mouse L5178Y cells assessed as cell viability at 2.5 uM after 24 hrs by MTT assay; assay type: cell-based; details: read-out: Activity; outline: as §2
[7] = Cytotoxicity against mouse L5178Y cells expressing p-gp assessed as cell viability at 10 uM after 24 hrs by MTT assay; assay type: ADME, cell-based; details: read-out: Activity; outline: as §2
[8] = Cytotoxicity against mouse L5178Y cells assessed as cell viability at 10 uM after 24 hrs by MTT assay; assay type: cell-based; details: read-out: Activity; outline: as §2
[9] = molecular target: T1, ATP-dependent translocase ABCB1; assay: Inhibition of human MDR1 expressed mouse L5178Y cells assessed as reduction of daunorubicin IC50 for cytotoxicity at 2.5 uM after 24 hrs by MTT assay; assay type: cell-based; parameters: scale not given: the % may be the effect or the level left
Outline: (§4)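 Daunorubicin at 0.01 to 10 µM was combined with inhibitor at 2.5, 5 or 10 µM in the P-gp overexpressing L5178Y subline, 24 h at 37 °C, 5% CO2. Readout was MTT (4 h), SDS/acetic acid/DMSO lysis, A560. IC50 came from mean percent growth inhibition, n = 3.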

[10] = molecular target: T1, ATP-dependent translocase ABCB1; assay: Inhibition of human MDR1 expressed mouse L5178Y cells assessed as reduction of daunorubicin IC50 for cytotoxicity at 5 to 10 uM after 24 hrs by MTT assay; assay type: cell-based; outline: as §4
[11] = test system: L5178Y; assay: Cytotoxicity against mouse L5178Y cells expressing p-gp after 24 hrs by MTT assay; assay type: functional, cell-based
Outline: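 Daunorubicin, 0.01 to 10 µM, was given to the P-gp expressing L5178Y subline (McCoy's 5A, 10% FCS, colchicine 60 ng/mL) in 96-well plates, 24 h at 37 °C, 5% CO2. MTT (5 mg/mL stock) was added for 4 h, cells were lysed 30 min in SDS/acetic acid/DMSO, and A560 was read. IC50 came from mean percent growth inhibition of triplicate runs.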

[12] = test system: L5178Y; assay: Ratio of IC50 for mouse L5178Y cells expressing p-gp to IC50 for mouse L5178Y cells; assay type: functional
Outline: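 Parental L5178Y and P-gp-expressing L5178Y mdr cells were exposed to daunorubicin at 0.01–10 µM plus P-gp inhibitor for 24 h at 37 °C in 5% CO2. Viability was read by MTT (4 h) with SDS/acetic acid/DMSO lysis and A560. IC50s came from mean percent growth inhibition in triplicate, and the ratio is the mdr-line IC50 over the parental IC50.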

[13] = test system: L5178Y; assay: Cytotoxicity against mouse L5178Y cells after 24 hrs by MTT assay; assay type: functional, cell-based
Outline: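 Mouse T-lymphoma L5178Y parental cells and the mdr1-transfected L5178Y mdr subline were grown in McCoy's 5A with 10% FCS (mdr subline kept in colchicine 60 ng/mL). Compounds were tested at 1 to 80 µM final for 24 h at 37 °C in 5% CO2. MTT was added for 4 h, then SDS/acetic acid/DMSO lysis and A560 read-out. Run in triplicate.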

[14] = molecular target: T1, ATP-dependent translocase ABCB1; assay: Inhibition of human MDR1 expressed mouse L5178Y cells assessed as reduction of liposomal daunorubicin IC50 for cytotoxicity at 5 to 10 uM after 24 hrs by MTT assay; assay type: cell-based; outline: as §3
[15] = molecular target: T1, ATP-dependent translocase ABCB1; assay: Inhibition of human MDR1 expressed mouse L5178Y cells assessed as reduction of liposomal daunorubicin IC50 for cytotoxicity at 1 uM after 24 hrs by MTT assay; assay type: cell-based; parameters: scale not given: the % may be the effect or the level left

T1 sequence (P08183 whole entry): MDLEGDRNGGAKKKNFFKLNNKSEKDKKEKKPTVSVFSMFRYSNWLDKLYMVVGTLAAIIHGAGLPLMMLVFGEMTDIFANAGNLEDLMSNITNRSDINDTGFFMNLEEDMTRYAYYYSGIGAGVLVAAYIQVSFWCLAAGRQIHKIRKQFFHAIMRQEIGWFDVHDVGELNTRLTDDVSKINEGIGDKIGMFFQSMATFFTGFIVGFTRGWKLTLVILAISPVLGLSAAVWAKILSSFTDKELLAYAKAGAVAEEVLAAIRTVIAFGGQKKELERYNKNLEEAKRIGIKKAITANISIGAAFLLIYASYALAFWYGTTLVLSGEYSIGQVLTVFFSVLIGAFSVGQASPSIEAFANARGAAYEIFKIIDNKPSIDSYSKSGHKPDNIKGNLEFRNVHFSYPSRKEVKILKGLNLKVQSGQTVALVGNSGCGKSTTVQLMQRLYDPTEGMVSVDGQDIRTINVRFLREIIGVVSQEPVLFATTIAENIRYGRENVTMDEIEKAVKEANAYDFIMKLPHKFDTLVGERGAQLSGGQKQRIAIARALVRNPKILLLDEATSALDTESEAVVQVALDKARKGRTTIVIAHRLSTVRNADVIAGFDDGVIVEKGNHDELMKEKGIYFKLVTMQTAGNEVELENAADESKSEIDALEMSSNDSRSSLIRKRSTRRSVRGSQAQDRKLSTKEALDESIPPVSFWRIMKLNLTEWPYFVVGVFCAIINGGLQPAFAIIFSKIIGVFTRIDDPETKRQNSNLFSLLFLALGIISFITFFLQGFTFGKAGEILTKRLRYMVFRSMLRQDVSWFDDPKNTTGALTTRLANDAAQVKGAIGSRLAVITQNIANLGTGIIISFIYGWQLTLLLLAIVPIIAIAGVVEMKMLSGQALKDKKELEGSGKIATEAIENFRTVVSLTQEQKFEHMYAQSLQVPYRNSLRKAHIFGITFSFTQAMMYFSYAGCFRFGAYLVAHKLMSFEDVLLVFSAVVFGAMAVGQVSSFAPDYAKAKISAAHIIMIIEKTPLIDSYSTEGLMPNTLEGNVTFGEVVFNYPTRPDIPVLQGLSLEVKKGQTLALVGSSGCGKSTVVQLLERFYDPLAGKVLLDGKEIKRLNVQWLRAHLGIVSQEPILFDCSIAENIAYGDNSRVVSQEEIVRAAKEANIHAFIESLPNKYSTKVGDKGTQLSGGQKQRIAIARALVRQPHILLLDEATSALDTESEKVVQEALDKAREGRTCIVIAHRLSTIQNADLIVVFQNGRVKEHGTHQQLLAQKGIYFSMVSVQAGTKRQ

RFU [1]	RFU [2]	Compound	further results
3.45	1.43	CCOC(=O)C1=CN(Cc2ccccc2)C=CC1c1cccc2ccccc12 (configuration not stated)	
1.88	1.11	COC(=O)C1=CN(Cc2ccccc2)C=CC1c1ccc(C)cc1 (configuration not stated)	
4.13	1.5	COC(=O)C1=CN(Cc2ccc(OC)cc2)C=CC1c1ccccc1 (configuration not stated)	
2.54	1.34	CCOC(=O)C1=CN(Cc2ccccc2)C=CC1c1ccc(C)cc1 (configuration not stated)	
1.22	1.05	COC(=O)C1=CN(Cc2ccccc2)C=CC1c1cccc(Br)c1 (configuration not stated)	
7.8	1.72	COC(=O)C1=CN(Cc2ccc(C)cc2)C=CC1c1ccccc1 (configuration not stated)	viability at 24 h, 2.5 µM [3]: 81%; Activity [4]: Active; Activity [5]: Active; viability at 24 h, 2.5 µM [6]: 95%; viability at 24 h, 10 µM [7]: 75%; viability at 24 h, 10 µM [8]: 75%
1.76	1.13	COC(=O)C1=CN(Cc2ccccc2)C=CC1c1ccccc1OC (configuration not stated)	
3.97	1.82	COC(=O)C1=CN(Cc2ccccc2OC)C=CC1c1ccccc1 (configuration not stated)	
7.8	2.54	CCOC(=O)C1=CN(Cc2ccc(C)cc2)C=CC1c1ccccc1 (configuration not stated)	Activity [4]: Active; Activity [9]: > 50%; Activity [10]: Active
2.35	1.22	COC(=O)C1=CN(Cc2ccccc2)C=CC1c1cccc2ccccc12 (configuration not stated)	
2.67	1.25	CCOC(=O)C1=CN(Cc2ccccc2)C=CC1c1cccc(Cl)c1 (configuration not stated)	
2.38	1.18	CCOC(=O)C1=CN(Cc2ccccc2)C=CC1c1ccccc1OC (configuration not stated)	
2.19	1.19	COC(=O)C1=CN(Cc2cccc3ccccc23)C=CC1c1ccccc1 (configuration not stated)	
2.94	0.89	COc1ccc(CCN(C)CCCC(C#N)(c2ccc(OC)c(OC)c2)C(C)C)cc1OC (configuration not stated) [VERAPAMIL]	
1.53	1.05	COC(=O)C1=CN(Cc2ccccc2)C=CC1c1cccc(C(F)(F)F)c1 (configuration not stated)	
2.95	0.85	COC(=O)C1=CN(Cc2ccccc2)C=CC1c1ccc(OC)cc1 (configuration not stated)	
		COc1cccc2c1C(=O)c1c(O)c3c(c(O)c1C2=O)C[C@@](O)(C(C)=O)C[C@@H]3O[C@H]1C[C@H](N)[C@H](O)[C@H](C)O1 (stereo in doubt; form 2) [DAUNORUBICIN]	IC50 [11]: 7.73 µM; Ratio IC50 [12]: >10; IC50 [13]: 0.73 µM
2.76	1.27	CCOC(=O)C1=CN(Cc2ccccc2)C=CC1c1cccc(Br)c1 (configuration not stated)	
4.89	1.32	CCOC(=O)C1=CN(Cc2ccc(OC)cc2)C=CC1c1ccccc1 (configuration not stated)	Activity [4]: Active; Activity [5]: Active; viability at 24 h, 2.5 µM [6]: 97%; Activity [14]: Active; viability at 24 h, 10 µM [7]: 85%; Activity [15]: > 60%; viability at 24 h, 10 µM [8]: 100%
1.39	1.12	COC(=O)C1=CN(Cc2ccccc2)C=CC1c1cccc(Cl)c1 (configuration not stated)	
2.33	1.17	CCOC(=O)C1=CN(Cc2ccccc2)C=CC1c1cccc(C(F)(F)F)c1 (configuration not stated)	
		COc1cccc2c1C(=O)c1c(O)c3c(c(O)c1C2=O)C[C@@](O)(C(C)=O)C[C@@H]3O[C@H]1C[C@H](N)[C@H](O)[C@H](C)O1 (stereo in doubt; form 1) [DAUNORUBICIN]	IC50 [11]: 2.32 µM; IC50 [13]: 0.3 µM
2.74	1.28	CCOC(=O)C1=CN(Cc2cccc3ccccc23)C=CC1c1ccccc1 (configuration not stated)	
3.13	1.52	CCOC(=O)C1=CN(Cc2ccccc2)C=CC1c1ccc(OC)cc1 (configuration not stated)	
4.64	1.72	CCOC(=O)C1=CN(Cc2ccccc2OC)C=CC1c1ccccc1 (configuration not stated)	
